In ChEMBL document CHEMBL1144815, “Diphenidol-related diamines as novel muscarinic M4 receptor antagonists” (Bioorg Med Chem Lett, 2008):
Where a name gives a salt, the structure may show the parent alone. Activity calls are given as the source filed them. The calls are words filed in the database; no cut-off is given here.

Legend:
[1] = molecular target: T1, Muscarinic acetylcholine receptor M2 (Homo sapiens) (UniProt P08172); test: Antagonist activity at human muscarinic M2 receptor expressed in CHO cells assessed as inhibition of basal Eu-GTP binding; format: cell-based
T1 sequence (whole entry): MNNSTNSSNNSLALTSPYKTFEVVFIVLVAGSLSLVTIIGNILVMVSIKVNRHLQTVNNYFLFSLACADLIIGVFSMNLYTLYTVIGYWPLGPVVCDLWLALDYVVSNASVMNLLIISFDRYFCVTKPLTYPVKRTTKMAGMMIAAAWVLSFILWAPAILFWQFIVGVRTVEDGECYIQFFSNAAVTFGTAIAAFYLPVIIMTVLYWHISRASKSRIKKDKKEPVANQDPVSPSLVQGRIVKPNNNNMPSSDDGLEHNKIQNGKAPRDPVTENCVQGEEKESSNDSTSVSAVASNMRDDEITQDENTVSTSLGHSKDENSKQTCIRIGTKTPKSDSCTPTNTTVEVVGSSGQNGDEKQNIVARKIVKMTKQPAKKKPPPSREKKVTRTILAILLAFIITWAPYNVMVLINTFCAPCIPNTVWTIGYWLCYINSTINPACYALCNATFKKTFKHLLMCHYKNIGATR

[2] = molecular target: T2, Muscarinic acetylcholine receptor M3 (Homo sapiens, UniProt P20309); test: Displacement of [3H]N-methylscopolamine from human muscarinic M3 receptor expressed in CHO-K1 cells; format: cell-based
Target sequence in this assay (P20309 whole entry): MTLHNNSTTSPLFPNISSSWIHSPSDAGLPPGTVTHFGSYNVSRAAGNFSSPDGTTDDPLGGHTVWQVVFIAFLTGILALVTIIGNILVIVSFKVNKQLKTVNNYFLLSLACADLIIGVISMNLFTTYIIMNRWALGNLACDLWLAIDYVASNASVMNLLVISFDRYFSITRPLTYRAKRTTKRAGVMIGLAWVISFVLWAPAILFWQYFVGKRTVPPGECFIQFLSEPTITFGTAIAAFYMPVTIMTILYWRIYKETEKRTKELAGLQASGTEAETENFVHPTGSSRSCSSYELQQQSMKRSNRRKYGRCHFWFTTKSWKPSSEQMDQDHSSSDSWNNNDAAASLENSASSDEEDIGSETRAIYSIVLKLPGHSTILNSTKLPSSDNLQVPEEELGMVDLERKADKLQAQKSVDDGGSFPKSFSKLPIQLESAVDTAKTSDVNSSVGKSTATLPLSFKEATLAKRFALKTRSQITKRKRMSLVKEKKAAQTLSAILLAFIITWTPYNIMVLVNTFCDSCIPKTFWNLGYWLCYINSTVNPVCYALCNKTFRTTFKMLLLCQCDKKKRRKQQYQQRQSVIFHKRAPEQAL

[3] = molecular target: T3, Muscarinic acetylcholine receptor M1 (Homo sapiens) (UniProt P11229); test: Antagonist activity at human muscarinic M1 receptor expressed in CHO cells assessed as inhibition of carbachol-induced Eu-GTP binding; format: cell-based
T3 sequence (whole entry): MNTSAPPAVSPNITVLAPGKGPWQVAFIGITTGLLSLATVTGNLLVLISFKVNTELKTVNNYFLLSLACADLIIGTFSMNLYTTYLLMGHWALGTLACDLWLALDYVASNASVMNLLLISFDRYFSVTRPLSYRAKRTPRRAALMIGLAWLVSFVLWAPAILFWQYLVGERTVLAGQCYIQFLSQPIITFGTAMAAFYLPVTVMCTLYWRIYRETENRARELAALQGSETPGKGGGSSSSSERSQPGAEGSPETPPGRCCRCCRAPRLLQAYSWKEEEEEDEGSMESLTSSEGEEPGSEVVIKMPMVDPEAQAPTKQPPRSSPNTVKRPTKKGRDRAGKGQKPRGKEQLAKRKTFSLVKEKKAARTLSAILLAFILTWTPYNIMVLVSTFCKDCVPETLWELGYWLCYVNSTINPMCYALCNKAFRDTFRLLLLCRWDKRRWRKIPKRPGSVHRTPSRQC
How it was run: (§1)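 Membranes from CHO-K1 cells stably expressing the human receptor subtype. Agonist was carbachol, and the read-out was carbachol-stimulated binding of the non-hydrolysable analogue Eu-GTP to Gα subunits. pKb was estimated functionally by concentration-ratio analysis. Values are the mean of three experiments run in triplicate.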

[4] = molecular target: T4, Muscarinic acetylcholine receptor M4 (Homo sapiens) (UniProt P08173); test: Antagonist activity at human muscarinic M4 receptor expressed in CHO cells assessed as inhibition of basal Eu-GTP binding; format: cell-based
T4 sequence (whole entry): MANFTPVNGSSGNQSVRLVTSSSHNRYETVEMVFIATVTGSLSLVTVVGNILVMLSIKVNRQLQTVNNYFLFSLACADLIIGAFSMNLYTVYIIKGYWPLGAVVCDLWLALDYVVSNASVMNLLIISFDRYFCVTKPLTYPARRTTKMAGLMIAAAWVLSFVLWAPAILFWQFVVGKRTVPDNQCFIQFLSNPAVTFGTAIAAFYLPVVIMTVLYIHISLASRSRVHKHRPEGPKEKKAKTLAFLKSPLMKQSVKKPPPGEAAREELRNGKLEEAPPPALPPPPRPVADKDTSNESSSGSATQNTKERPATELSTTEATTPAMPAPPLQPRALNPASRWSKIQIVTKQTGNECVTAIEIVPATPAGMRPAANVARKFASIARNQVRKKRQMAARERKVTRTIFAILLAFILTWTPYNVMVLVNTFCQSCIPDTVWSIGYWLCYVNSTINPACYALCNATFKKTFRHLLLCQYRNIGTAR

[5] = molecular target: T2, Muscarinic acetylcholine receptor M3; test: Antagonist activity at human muscarinic M3 receptor expressed in CHO cells assessed as inhibition of carbachol-induced Eu-GTP binding; format: cell-based; how it was run: as §1
Target sequence in this assay (P20309 whole entry, looked up): as the sequence (P20309 whole entry) above

[6] = molecular target: T1, Muscarinic acetylcholine receptor M2 (Homo sapiens); test: Antagonist activity at human muscarinic M2 receptor expressed in CHO cells assessed as inhibition of carbachol-induced Eu-GTP binding; format: cell-based; how it was run: as §1
[7] = molecular target: T5, Muscarinic acetylcholine receptor M4 (Homo sapiens, UniProt P08173); test: Antagonist activity at human muscarinic M4 receptor expressed in CHO cells assessed as blockade of carbachol-induced inhibition of forskolin-stimulated cAMP accumulation; format: functional, cell-based
T5 sequence (P08173 whole entry): T4 sequence (whole entry)

[8] = molecular target: T4, Muscarinic acetylcholine receptor M4 (Homo sapiens); test: Antagonist activity at human muscarinic M4 receptor expressed in CHO cells assessed as inhibition of carbachol-induced Eu-GTP binding; format: cell-based; how it was run: as §1
[9] = molecular target: T6, Muscarinic acetylcholine receptor M5 (Homo sapiens) (UniProt P08912); test: Antagonist activity at human muscarinic M5 receptor expressed in CHO cells assessed as inhibition of carbachol-induced Eu-GTP binding; format: cell-based; how it was run: as §1
T6 sequence (whole entry): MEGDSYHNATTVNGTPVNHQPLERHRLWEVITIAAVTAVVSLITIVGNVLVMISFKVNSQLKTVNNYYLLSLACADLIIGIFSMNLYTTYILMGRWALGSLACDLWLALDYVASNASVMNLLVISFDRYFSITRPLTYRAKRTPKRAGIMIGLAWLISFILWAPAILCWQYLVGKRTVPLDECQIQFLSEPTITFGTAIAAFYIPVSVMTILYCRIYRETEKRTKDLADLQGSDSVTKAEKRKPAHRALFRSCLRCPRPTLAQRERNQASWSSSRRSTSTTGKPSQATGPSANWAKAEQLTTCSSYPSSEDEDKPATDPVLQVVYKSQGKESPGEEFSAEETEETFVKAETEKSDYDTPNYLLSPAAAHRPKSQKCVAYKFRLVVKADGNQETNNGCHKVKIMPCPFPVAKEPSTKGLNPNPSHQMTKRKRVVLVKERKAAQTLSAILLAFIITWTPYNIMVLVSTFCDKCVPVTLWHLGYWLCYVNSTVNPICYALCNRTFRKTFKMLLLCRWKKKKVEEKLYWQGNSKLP

[10] = molecular target: T7, Muscarinic acetylcholine receptor M1 (Homo sapiens, UniProt P11229); test: Displacement of [3H]N-methylscopolamine from human muscarinic M1 receptor expressed in CHO-K1 cells; format: cell-based
T7 sequence (P11229 whole entry): T3 sequence (whole entry)

[11] = molecular target: T3, Muscarinic acetylcholine receptor M1 (Homo sapiens); test: Antagonist activity at human muscarinic M1 receptor expressed in CHO cells assessed as inhibition of basal Eu-GTP binding; format: cell-based
[12] = molecular target: T8, Muscarinic acetylcholine receptor M5 (Homo sapiens, UniProt P08912); test: Displacement of [3H]N-methylscopolamine from human muscarinic M5 receptor expressed in CHO-K1 cells; format: cell-based
T8 sequence (P08912 whole entry): T6 sequence (whole entry)
How it was run: (§2)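 Binding was measured in CHO-K1 stable transfectants expressing the human receptor subtype. Labelled ligand was [³H]-N-methylscopolamine chloride. Values are the mean of three experiments performed in triplicate.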

[13] = molecular target: T5, Muscarinic acetylcholine receptor M4; test: Displacement of [3H]N-methylscopolamine from human muscarinic M4 receptor expressed in CHO-K1 cells; format: cell-based; how it was run: as §2
[14] = molecular target: T6, Muscarinic acetylcholine receptor M5 (Homo sapiens); test: Antagonist activity at human muscarinic M5 receptor expressed in CHO cells assessed as inhibition of basal Eu-GTP binding; format: cell-based
[15] = molecular target: T2, Muscarinic acetylcholine receptor M3; test: Antagonist activity at human muscarinic M3 receptor expressed in CHO cells assessed as inhibition of basal Eu-GTP binding; format: cell-based
Target sequence in this assay (P20309 whole entry, looked up): as the sequence (P20309 whole entry) above

[16] = molecular target: T9, Muscarinic acetylcholine receptor M2 (Homo sapiens, UniProt P08172); test: Displacement of [3H]N-methylscopolamine from human muscarinic M2 receptor expressed in CHO-K1 cells; format: cell-based; how it was run: as §2
T9 sequence (P08172 whole entry): T1 sequence (whole entry)

[17] = molecular target: T4, Muscarinic acetylcholine receptor M4 (Homo sapiens); test: Antagonist activity at human muscarinic M4 receptor expressed in CHO cells assessed as inhibition of forskolin-stimulated cAMP accumulation in absence of carbachol at 01 nM to 1 uM; format: functional, cell-based

Row | SMILES | Activity [1] | Ki [2] | pKb [3] | Activity [4] | pKb [5] | pKb [6] | EC50 [7] | IC50 [7] | pKb [8] | pKb [9] | Ki [10] | Activity [11] | Ki [12] | Ki [13] | Activity [14] | Activity [15] | Ki [16] | Activity [17]
1 | C[N+]1(CCCC(O)(c2ccccc2)c2ccccc2)CCC(C2CC[N+](C)(CCCC(O)(c3ccccc3)c3ccccc3)CC2)CC1 (centres undefined) | inactive | 0.372 µM | 6.04 | inactive | 6.25 | 6.1 | 67 nM | 67 nM | 7.83 | 6.02 | 0.603 µM | inactive | 0.589 µM | 12.6 nM | inactive | inactive | 0.363 µM | 
2 | C[N+]1(C)CCC(C2CC[N+](C)(CCCC(O)(c3ccccc3)c3ccccc3)CC2)CC1 (centres undefined) |  | 3.63 µM |  |  |  |  |  |  |  |  | 8.32 µM |  | 25.7 µM | 2690 nM |  |  | 4.37 µM | 
3 | CCOC(=O)c1c(C)[nH]c2ccc3c(c12)CN1CCc2cc(OC)ccc2C1O3 (centres undefined) | inactive | 0.724 µM | 5.74 | inactive | 5.63 | 5.55 | 54 nM | > 1000 nM | 7.9 | 5.84 | 2.29 µM | inactive | 1.82 µM | 6.46 nM | inactive | inactive | 1.1 µM | inactive
4 | OC(CCCN1CCN(CCCC(O)(c2ccccc2)c2ccccc2)CC1)(c1ccccc1)c1ccccc1 |  | 87.1 µM |  |  |  |  |  |  |  |  | 851 µM |  | 23.4 µM | 22400 nM |  |  | 178 µM | 
5 | C[N+](C)(CCCC(O)(c1ccccc1)c1ccccc1)CCC[N+](C)(C)CCCC(O)(c1ccccc1)c1ccccc1 |  | 12.3 µM |  |  |  |  |  |  |  |  | 7.24 µM |  | 7.59 µM | 11200 nM |  |  | 12 µM | 
6 | OC(CCCN1CCC(C2CCN(CCCC(O)(c3ccccc3)c3ccccc3)CC2)CC1)(c1ccccc1)c1ccccc1 | inactive | 0.724 µM | 5.92 | inactive | 6.14 | 5.82 | 138 nM |  | 7.21 | 6.4 | 0.794 µM | inactive | 0.776 µM | 74.1 nM | inactive | inactive | 0.871 µM | 
7 | C[N+]1(C)CCN(CCCC(O)(c2ccccc2)c2ccccc2)CC1 |  | 4.07 µM |  |  |  |  |  |  |  |  | 2.95 µM |  | 9.55 µM | 4790 nM |  |  | 23.4 µM | 
8 | OC(CCCN1CCN(c2ccccc2)CC1)(c1ccccc1)c1ccccc1 |  | 70.8 µM |  |  |  |  |  |  |  |  | 363 µM |  | 123 µM | 100000 nM |  |  | 457 µM | 
9 | C[N+]1(CCCC(O)(c2ccccc2)c2ccccc2)CCN(CCCC(O)(c2ccccc2)c2ccccc2)CC1 |  | 5.5 µM |  |  |  |  |  |  |  |  | 7.08 µM |  | 1.55 µM | 1230 nM |  |  | 2.29 µM | 
10 | CN1CCC(C2CCN(CCCC(O)(c3ccccc3)c3ccccc3)CC2)CC1 |  | 5.25 µM |  |  |  |  |  |  |  |  | 5.75 µM |  | 2.88 µM | 1170 nM |  |  | 3.98 µM | 
11 | CN(CCCC(O)(c1ccccc1)c1ccccc1)CCN(C)CCCC(O)(c1ccccc1)c1ccccc1 |  | 380 µM |  |  |  |  |  |  |  |  | 245 µM |  | 229 µM | 162000 nM |  |  | 214 µM | 
12 | CN(CCCN(C)CCCC(O)(c1ccccc1)c1ccccc1)CCCC(O)(c1ccccc1)c1ccccc1 |  | 1.74 µM |  |  |  |  |  |  |  |  | 1.35 µM |  | 0.832 µM | 617 nM |  |  | 5.5 µM | 
13 | C[N+]1(CCCC(O)(c2ccccc2)c2ccccc2)CCN(c2ccccc2)CC1 |  | 7.59 µM |  |  |  |  |  |  |  |  | 17.4 µM |  | 6.92 µM | 22900 nM |  |  | 25.7 µM | 
14 | CN1CCN(CCCC(O)(c2ccccc2)c2ccccc2)CC1 |  | 7.41 µM |  |  |  |  |  |  |  |  | 7.76 µM |  | 13.5 µM | 9770 nM |  |  | 35.5 µM | 
15 | C[N+]1(CCCC(O)(c2ccccc2)c2ccccc2)CCCCC1 |  | 0.275 µM |  |  |  |  |  |  |  |  | 0.2 µM |  | 0.708 µM | 288 nM |  |  | 0.275 µM | 
16 | OC(CCCN1CCNCC1)(c1ccccc1)c1ccccc1 |  | 0.661 µM |  |  |  |  |  |  |  |  | 0.603 µM |  | 1.41 µM | 1170 nM |  |  | 7.24 µM | 
17 | C[N+](C)(CCCC(O)(c1ccccc1)c1ccccc1)CC[N+](C)(C)CCCC(O)(c1ccccc1)c1ccccc1 |  | 43.7 µM |  |  |  |  |  |  |  |  | 26.3 µM |  | 18.2 µM | 11200 nM |  |  | 47.9 µM | 
18 | OC(CCCN1CCCCC1)(c1ccccc1)c1ccccc1 [DIPHENIDOL HYDROCHLORIDE] |  |  |  |  |  |  |  |  |  |  |  |  | 1.29 µM | 912 nM |  |  | 2.82 µM | 
